# From ChEMBL document CHEMBL1153864, “Phase transfer catalyzed synthesis of bis-quinolines: antileishmanial activity in experimental visceral leishmaniasis and in vitro antibacterial evaluation” (Eur J Med Chem, 2009)
# How the values were obtained:
# Leishmania donovani [1] = assay: Antileishmanial activity against Leishmania donovani MHOM/IN/1983/AG83 promastigotes after 4 hrs by MTT assay; format: functional, organism-based; details: MHOM/IN/1983/AG83, 4 h
# In short: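 AG83 promastigotes kept at 22 °C in M199 + 10% FBS. Log-phase cells (2×10^6/ml) exposed 2 h at 22 °C to 1, 3, 5, 7, 10, 15 compound; DMSO at 0.1% final. Cells washed with PBS, incubated 4 h at 22 °C with MTT (2 mg/ml). Formazan dissolved in DMSO and read at 570 nm; % lysis computed, IC50 by linear regression.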
# Leishmania donovani [2] = assay: Antileishmanial activity against Leishmania donovani MHOM/IN/1983/AG83 amastigotes by Giemsa staining; format: functional, organism-based
# In short: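 Peritoneal macrophages from thioglycolate-elicited exudate (~2×10^6/ml), adhered overnight on coverslips in RPMI-1640 + 10% FBS at 37 °C, 5% CO2. Infected 6 h with stationary-phase AG83 promastigotes (2×10^7/ml), washed, then exposed 24 h to 0.5, 1, 3, 5, 10 compound. Methanol-fixed, Giemsa-stained; amastigotes per 200 macrophages counted against untreated controls.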
# [3] = Toxicity against golden Syrian hamster peritoneal macrophages; format: cell-based, Mesocricetus auratus; details: macrophage
# Leishmania donovani [4] = assay: Antileishmanial activity against Leishmania donovani MHOM/IN/1983/AG83 promastigotes infected ip dosed BALB/c mouse assessed as reduction in spleen parasite burden administered two times per week for 4 weeks relative to control; format: functional; set-up: scale not given: the % may be the effect or the level left
# In short: (§1)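 BALB/c mice (4-6 weeks) were infected iv with 2 × 10^7 freshly transformed promastigotes. One month later, groups were dosed ip in 0.2% Tween 80 in PBS (0.02 M), twice weekly for one month (8 doses); controls got vehicle only. Mice were killed one month post-treatment and spleen and liver were weighed. Parasite load came from Giemsa impression smears as organ weight (mg) × amastigotes per cell nucleus × 2 × 10^5. Values are mean ± S.E. of 5 mice; unpaired t-test.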
# Leishmania donovani [5] = assay: Antileishmanial activity against Leishmania donovani MHOM/IN/1983/AG83 promastigotes infected ip dosed BALB/c mouse assessed as reduction in liver parasite burden administered two times per week for 4 weeks relative to control; format: functional; set-up: scale not given: the % may be the effect or the level left; in short: as §1
# Leishmania donovani [6] = assay: Antileishmanial activity against Leishmania donovani MHOM/IN/1983/AG83 promastigotes infected BALB/c mouse assessed as liver weight at 12.5 mg/kg, ip administered two times per week for 4 weeks; format: functional; details: route intraperitoneal; in short: as §1
# Leishmania donovani [7] = assay: Antileishmanial activity against Leishmania donovani MHOM/IN/1983/AG83 promastigotes infected BALB/c mouse assessed as spleen weight at 12.5 mg/kg, ip administered two times per week for 4 weeks; format: functional; details: route intraperitoneal; in short: as §1
Compound,IC50 (Leishmania donovani [2]),IC50 (Leishmania donovani [1]),Activity [3],Activity (Leishmania donovani [4]),Activity (Leishmania donovani [5]),Activity (Leishmania donovani [6]),Activity (Leishmania donovani [7])
N=C(N)c1ccc(OCCCCCOc2ccc(C(=N)N)cc2)cc1 [PENTAMIDINE],2.8 µg/mL,2.1 µg/mL,> 90 µg/mL,,,,
O=c1ccc2cccc3c2n1CCO3 [OXAZINOQUINOLONE],14 µg/mL,16.5 µg/mL,> 220 µg/mL,,,,
Cc1ccc2cccc(OCCCCOc3cccc4ccc(C)nc34)c2n1,2.7 µg/mL,3.2 µg/mL,> 90 µg/mL,73.5%,78%,1125 mg,190 mg
C[C@@H]1[C@H](O)[C@@H](C)/C=C/C=C/C=C/C=C/C=C/C=C/C=C/[C@H](O[C@@H]2O[C@H](C)[C@@H](O)[C@H](N)[C@@H]2O)C[C@@H]2O[C@](O)(C[C@@H](O)C[C@@H](O)[C@H](O)CC[C@@H](O)C[C@@H](O)CC(=O)O[C@H]1C)C[C@H](O)[C@H]2C(=O)O [AMPHOTERICIN B],0.1 µg/mL,0.16 µg/mL,> 4 µg/mL,,,,
Cc1ccc2cccc(OCOc3cccc4ccc(C)nc34)c2n1,2.9 µg/mL,3.4 µg/mL,> 100 µg/mL,,,1205 mg,232 mg

# Further lines, with some results ahead:
IC50 (Leishmania donovani [2]),Compound,IC50 (Leishmania donovani [1]),Activity [3],Activity (Leishmania donovani [4]),Activity (Leishmania donovani [5]),Activity (Leishmania donovani [6]),Activity (Leishmania donovani [7])
10 µg/mL,Cc1ccc2cccc(OCCCOc3cccc4ccc(C)nc34)c2n1,13.5 µg/mL,> 200 µg/mL,,,,
2.3 µg/mL,c1cnc2c(OCOc3cccc4cccnc34)cccc2c1,2.4 µg/mL,> 85 µg/mL,89%,92%,980 mg,110 mg
2.4 µg/mL,Cc1ccc2cccc(OCCCCCOc3cccc4ccc(C)nc34)c2n1,2.8 µg/mL,> 85 µg/mL,82%,88.5%,1020 mg,135 mg
